Test results from ChEMBL document CHEMBL1148016, “Synthesis of 1,3-diphenyl-2-propen-1-one derivatives and evaluation of their biological activities” (Bioorg Med Chem, 2007).
Activity calls are given as the source filed them. The rule behind the calls is not given here.

Assays:
[1] = DPPH radical scavenging activity; type: functional
Outline: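 Compound mixed with 0.1 mM acetic acid buffer and warmed to 25 °C for 5 min, then 0.2 mM DPPH in ethanol added. Absorbance read at 517 nm after 30 min. Scavenging rate (%) = {1 − (A − C)/B} × 100, with sample, colour-contrast and blank absorbances. 50% scavenging concentration calculated from the scavenging rate.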

Microglia = assay: Suppression of LPS-induced NO production in Sprague-Dawley rat microglia after 24 hrs; type: functional, cell-based
Outline: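 Primary microglia from postnatal day-1 Sprague–Dawley rat cortex, grown 10–14 days in MEM/10% FBS, detached by shaking and replated. Cells given LPS 1 µg/mL with compound (1, 5, 10, 20 µM) for 24 h at 37 °C. Supernatant nitrite measured by Griess reaction at 540 nm. Three independent experiments in triplicate.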

Cortical neurone [2] = assay: Inhibition of glutamate-induced neurotoxicity in mouse cortical neurons assessed as cell death at 5 uM after 24 hrs relative to NMDA; type: functional
Outline: (§1)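 Mixed cortical neuron/glia cultures from fetal day-15 mouse cortex, on poly-D-lysine/laminin. Cytosine arabinoside 10 uM from DIV 6. Cultures exposed in serum-free MEM to 60 µM glutamate plus compound for 24 h at 37 °C. Viability by WST-1 (1:10, 2 h, 37 °C), read at 450 nm with 650 nm reference and normalized to untreated wells. Three independent experiments in triplicate.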

Cortical neurone [3] = assay: Inhibition of glutamate-induced neurotoxicity in mouse cortical neurons assessed as cell death at 10 uM after 24 hrs relative to NMDA; type: functional; outline: as §1

| SMILES | IC50 [1] | Activity (Microglia) | Activity (Cortical neurone [2]) | Activity (Cortical neurone [3]) |
| --- | --- | --- | --- | --- |
| COc1cc(/C=C/C=O)ccc1O [CONIFERYL ALDEHYDE] | 64.6 µM |  |  |  |
| COc1cc(/C=C/C(=O)c2ccc(C(F)(F)F)cc2)ccc1O | 43.8 µM | Active |  |  |
| COc1cc(/C=C/C(=O)c2cc(F)c(F)c(F)c2)ccc1O | 53.2 µM | Active | Active | Active |
| COc1cc(/C=C/C(=O)c2ccc(OC)c(F)c2)ccc1O | 52.5 µM | Active |  |  |

More lines, main results first:

| IC50 [1] | SMILES | Activity (Microglia) | Activity (Cortical neurone [2]) | Activity (Cortical neurone [3]) |
| --- | --- | --- | --- | --- |
| 45.5 µM | COc1cc(/C=C/C(=O)c2c(O)c3ccccc3oc2=O)ccc1O[Si](C)(C)C(C)(C)C | Active |  |  |
| 52.5 µM | COc1cc(/C=C/C(=O)c2c(O)c3ccccc3oc2=O)ccc1O | Active | Active | Active |
| 52.8 µM | COc1cc(/C=C/C(=O)c2ccc([Si](C)(C)C)cc2)ccc1O | Active |  |  |
| 46 µM | COc1cc(/C=C/C(=O)c2ccc3c(c2)OCO3)ccc1O | Active | Active | Active |
